SENP6 block: SENP6 protease inhibitors, primary screen, biochemical, luminescence, uHTS. Sentrin-specific protease 6 (Homo sapiens), Q9GZR1. Recombinant SENP6 catalytic domain, aminoluciferin luminescence. inhibition, % at 10 µM. actives 1.8% (n = 330,000). AID 2599, 2010;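 active = inhibition above about 50% at the single tested dose, limit read from the data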;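 also: plate controls were DMSO wells with enzyme for no effect and DMSO wells lacking enzyme for full effect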
SENP8 block-1: human SENP8 protease inhibitors, primary screen, biochemical, fluorescence, Nedd8 protein substrate, uHTS | Sentrin-specific protease 8 (Homo sapiens), Q96LD8 | recombinant SENP8 | inhibition, % at 20 µM | actives 0.64% (n = 360,000) | AID 602440, 2012; in the data active = inhibition mostly above about 40%, no sharp cut-off; inactive = mostly below about 27%
SENP7 inh: SENP7 protease inhibitors, primary screen, biochemical, luminescence, uHTS; actives 1.5% (n = 330,000); AID 434973, 2010; inhibition, % at 5 µM; recombinant SENP7, Z-RLRGG-aminoluciferin luminescence, 40 min;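 active = inhibition above about 50% at the single test dose, limit read from the data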;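 also: plate controls were DMSO with enzyme for no effect and no enzyme buffer wells for full effect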
SENP1 FRET inh: human SENP1 catalytic domain inhibitors, primary screen, biochemical, FRET, uHTS. recombinant SENP1 catalytic domain, CyPet-SUMO1-YPet FRET cleavage. inhibition, % at 10 µM. actives 0.21% (n = 360,000). AID 624204, 2012;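 active = inhibition at least 30% at 10 µM, raw YFP signal under a set limit, fluorescence ratio 0.5 to 1.5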;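 also: 0% = enzyme with DMSO and 100% = no enzyme wells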
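Test system: human SENP1 catalytic domain; medium: Tris pH 8 buffer plus EDTA, NaCl, BME, BSA, NP40, catalase; incubation: 50 min reaction at room temperature; technique: FRET, CFP and YFP emission; controls: no-enzyme low control and enzyme-plus-DMSO high control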
SENP8 block-2: SENP8 protease inhibitors, primary screen, biochemical, luminescence; purified SENP8, Z-RLRGG-aminoluciferin cleavage; actives 1.2% (n = 330,000); inhibition, % at 10 µM; AID 2540, 2010; Sentrin-specific protease 8 (Homo sapiens), Q96LD8; in the data active = inhibition above about 50%
CendR NRP1 mod: modulators of CendR peptide binding to NRP-1, primary screen, biochemical, fluorescence polarization, uHTS. Neuropilin-1 (Homo sapiens), O14786. FAM-RPARPAR peptide binding to NRP-1. inhibition, % at 25 µM. actives 0.85% (n = 360,000). AID 602438, 2012;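 active = inhibition or corrected inhibition above about 18%, plus a signal ratio from 0.5 to 1.5, limit read from the data, passing the limit was not always enough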
Target sequence (O14786 whole entry, looked up): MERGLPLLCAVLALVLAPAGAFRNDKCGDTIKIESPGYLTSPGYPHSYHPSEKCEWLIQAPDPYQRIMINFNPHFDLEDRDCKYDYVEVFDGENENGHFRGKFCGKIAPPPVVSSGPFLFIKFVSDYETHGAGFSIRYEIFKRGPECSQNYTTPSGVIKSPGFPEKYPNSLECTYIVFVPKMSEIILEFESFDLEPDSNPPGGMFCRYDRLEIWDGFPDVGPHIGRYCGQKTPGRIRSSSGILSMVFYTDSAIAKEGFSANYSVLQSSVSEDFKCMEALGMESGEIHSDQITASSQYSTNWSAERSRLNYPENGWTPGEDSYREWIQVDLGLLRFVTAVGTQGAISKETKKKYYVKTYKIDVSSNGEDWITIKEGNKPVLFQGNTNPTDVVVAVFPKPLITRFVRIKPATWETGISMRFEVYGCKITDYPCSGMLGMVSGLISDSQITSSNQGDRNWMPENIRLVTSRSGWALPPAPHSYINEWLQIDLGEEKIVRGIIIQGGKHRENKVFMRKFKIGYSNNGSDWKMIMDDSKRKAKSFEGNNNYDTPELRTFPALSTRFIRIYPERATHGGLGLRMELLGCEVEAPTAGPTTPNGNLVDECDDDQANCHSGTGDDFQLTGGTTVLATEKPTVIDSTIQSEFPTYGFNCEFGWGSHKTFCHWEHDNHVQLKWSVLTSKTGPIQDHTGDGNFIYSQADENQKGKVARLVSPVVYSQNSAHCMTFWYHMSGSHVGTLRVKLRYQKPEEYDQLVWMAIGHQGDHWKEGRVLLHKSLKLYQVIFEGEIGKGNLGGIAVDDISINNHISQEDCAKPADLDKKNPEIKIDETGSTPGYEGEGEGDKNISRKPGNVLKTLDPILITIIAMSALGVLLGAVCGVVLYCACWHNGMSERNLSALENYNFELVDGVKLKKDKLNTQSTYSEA
SENP8 conf: SENP8 protease inhibitors, retest, confirmation, biochemical, luminescence, single concentration | shares compounds with SENP7 inh | Recombinant SENP8, Z-RLRGG-aminoluciferin luminescence, 60 min | inhibition, % at 12.5 µM | actives 40% (n = 6,200);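 active = mean inhibition across replicates above about 50%, limit read from the data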
SENP6 conf: SENP6 protease inhibitors, confirmation, biochemical, luminescence, single concentration; shares compounds with SENP7 inh; recombinant SENP6, Z-RLRGG-aminoluciferin luminescence; inhibition, % at 12.5 µM; actives 58% (n = 6,200)
SENP7 confirm: SENP7 protease inhibitors, retest, confirmation, biochemical, luminescence, single concentration; recombinant SENP7, Z-RLRGG-aminoluciferin luminescence, 40 min; inhibition, % at 12.5 µM; shares compounds with SENP7 inh; actives 69% (n = 6,200)
Casp3 select: caspase-3 protease inhibitors, confirmation, selectivity assay for SENP inhibitor project, biochemical, single concentration. shares compounds with SENP7 inh. purified caspase-3, Z-DEVD-aminoluciferin luminescence, 60 min. inhibition, % at 12.5 µM. actives 60% (n = 6,200);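 active = mean inhibition above about 50%, limit read from the data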;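 also: plate controls were enzyme with DMSO for no effect and wells without caspase-3 for full effect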
SENP luc ctr: luminescence interference (SENP counter-screen). inhibition, % at 12.5 µM. actives 39% (n = 6,200). Pre-incubated SENP8/Z-RLRGG-aminoluciferin, luciferase luminescence interference. shares compounds with SENP7 inh;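 active = mean inhibition above about 50% when retested at one dose, limit read from the data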;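 also: plate controls were DMSO wells with completed reaction for no effect and substrate without enzyme for full effect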
The depositor's hits bear a star; x = no result given. Rows were chosen to be rich in hits. Some 3.3% of all compounds tested hit in one or more screens of this group.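 The calls were made as follows, unless noted: active = mean inhibition above about 50% in the one-dose retest (limit read from the data); inactive = the rest.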

SMILES	SENP6 block	SENP8 block-1	SENP7 inh	SENP1 FRET inh	SENP8 block-2	CendR NRP1 mod	SENP8 conf	SENP6 conf	SENP7 confirm	Casp3 select	SENP luc ctr
COc1ccc(-c2cc(=Nc3ccc(C(=O)O)cc3)c3cc(C)ccc3o2)cc1	65.8*	-445.7	89.5*	0.7	78.6*	-10.6	-3.5	81.0*	93.3*	83.8*	63.9*
CCCc1ccc(-c2ccc(C(=O)O)cc2)nc1	68.7*	6.6	67.4*	0.7	59.5*	-1.4	69.7*	66.3*	90.3*	73.1*	69.5*
O=C(Nc1ccc(Cl)c(Cl)c1)Nc1ccccc1O	-3.2	4.8	97.2*	3.2	97.6*	-4.5	98.0*	100.4*	103.7*	89.5*	98.4*
CCOC(=O)C1=CN(Cc2ccco2)S(=O)(=O)NC1CC (configuration not stated)	x	-1.3	8.8	-5.2	x	-2.1	x	x	x	x	x
O=C(Nc1nc2ccc(F)cc2s1)c1ccccn1	95.1*	x	99.5*	x	95.1*	x	92.4*	98.3*	101.8*	96.4*	48.5
CC(=O)Oc1ccc(C2=Cc3ccc(OC(C)=O)cc3OC2C)cc1 (configuration not stated)	x	-269.4	x	-113.3	x	-5.5	x	x	x	x	x
O=C(Nc1ccccc1)c1ccc(CSc2ncccn2)cc1	88.8*	15.5	91.3*	1.6	85.4*	0.5	71.6*	86.5*	95.9*	90.3*	27.7
Cc1ccc(C(=O)Nc2nccc(-c3cccs3)n2)cc1	-13.5	-6.8	-10.1	0.4	-10.0	2.1	x	x	x	x	x
COc1ccc(N2C(=O)CC(N3CCN(c4ccc(Cl)cc4)CC3)C2=O)cc1 (configuration not stated)	3.4	22.9	-4.8	3.0	-0.2	8.2	x	x	x	x	x
CCCC1=NN(c2ccc([N+](=O)[O-])cc2)C(=O)/C1=C/N(C)C	97.9*	21.1	98.9*	0.6	94.5*	-1.2	94.9*	95.4*	101.2*	96.4*	96.0*
O=C1N/C(=N\S(=O)(=O)Cc2ccccc2)S/C1=C/c1cccc([N+](=O)[O-])c1	9.3	15.3	4.1	-1.1	-13.8	-15.4	x	x	x	x	x
OCC[C@H]1NCc2cc(CO)cc(-c3ccccc3)c21	x	9.4	x	-0.2	x	0.0	x	x	x	x	x
CNC(=S)Nc1ccc(-c2nc3ccc(C)cc3s2)cc1	74.3*	-392.1	49.6	-58.9	63.8*	-3.2	41.3	64.2*	86.4*	39.6	43.0
CN(C(=O)c1ccc(NC(=O)Cc2ccccc2)cc1)c1ccccc1	54.5*	8.1	60.8*	1.0	41.2	-5.6	37.3	38.9	74.2*	64.8*	59.1*
CC(=Nc1cccc(C)c1)c1sc2ccccc2c1O	62.9*	-73.4	38.1	-21.8	43.6	-27.1	72.9*	73.7*	88.4*	47.6	31.9
COc1cc(OC)cc(-c2nc3ccccc3s2)c1	4.3	-63.4	91.0*	0.9	81.4*	4.0	91.5*	93.3*	99.9*	82.4*	76.8*
COC(=O)c1ccc(CSc2nc3ccccc3[nH]2)o1	11.3	7.1	11.4	-1.7	5.9	-4.3	x	x	x	x	x
COc1ccccc1Nc1c([N+](=O)[O-])cc(C)cc1[N+](=O)[O-]	-3.0	24.7	-2.0	3.3	-8.0	-4.3	x	x	x	x	x
CC(=O)Nc1ccc(C(=O)Nc2ccc3c(c2)OCO3)cc1	-6.7	1.1	7.5	1.7	-6.4	16.8	x	x	x	x	x
CCN(CC)C(=O)C1=C(C)N(CCCN2CCCC2=O)C(=O)C(CC(=O)NC2CCCCC2)C1 (configuration not stated)	x	15.8	x	2.5	x	-0.5	x	x	x	x	x
O=C(CSc1ccc(-c2nc3ccccc3[nH]2)cn1)Nc1ccc(S(=O)(=O)NC2CC2)cc1	84.6*	-264.1	72.2*	-2.6	71.3*	4.3	82.1*	47.5	97.8*	56.4*	86.2*
O=C(Nc1ccsc1C(=O)O)c1ccc(Cl)cc1	93.6*	1.8	88.1*	0.8	90.7*	-3.0	94.9*	95.8*	101.3*	96.1*	94.9*
O=C(Nc1cccc([N+](=O)[O-])c1)c1cc2ccccc2cc1O	87.3*	39.7	70.3*	3.8	80.1*	-12.5	14.3	37.4	43.7	79.1*	4.3
c1ccc(-c2cn3nc(-c4ccccc4)sc3n2)cc1	-4.8	-33.9	93.4*	3.0	85.2*	-3.5	-7.7	3.1	14.8	7.2	-0.8
COc1ccc(-c2nn(Cc3ccccc3)cc2C(=O)N2CCN(c3ncccn3)CC2)cc1	-9.9	-40.3	0.3	1.8	2.8	-18.6	x	x	x	x	x
SMILES	SENP6 block	SENP8 block-1	SENP7 inh	SENP1 FRET inh	SENP8 block-2	CendR NRP1 mod	SENP8 conf	SENP6 conf	SENP7 confirm	Casp3 select	SENP luc ctr
CN=C1S/C(=C\c2cc(C)n(-c3ccccc3F)c2C)C(=O)N1C	42.1	-13.7	65.8*	-5.2	62.7*	2.4	86.2*	87.6*	95.8*	70.1*	74.0*
Nc1ccc(N=Nc2ccccc2)c2ccccc12	-3.5	24.2	11.3	1.1	-7.5	2.8	x	x	x	x	x
O=c1c2ccccc2nc2n1C(CSc1ccccc1)CS2 (configuration not stated)	9.1	4.5	0.5	-1.4	-1.4	20.2	x	x	x	x	x
CN(C)C1CN(Cc2cn(Cc3ccc(Cl)cc3)nn2)S(=O)(=O)C1 (configuration not stated)	x	13.6	x	0.9	x	13.1	x	x	x	x	x
CCn1cc(CN2CCCC(C(=O)Nc3cccc(-n4cccn4)c3)C2)cn1 (configuration not stated)	x	24.1	x	-0.8	x	-12.1	x	x	x	x	x
CC(NC(=O)c1cccc(S(=O)(=O)N2CCCCCC2)c1)c1ccccc1 (configuration not stated)	7.3	11.3	-1.6	1.0	-0.2	15.1	x	x	x	x	x

High-throughput results (PubChem BioAssay)
